In the library only some 1.9% were active in any assay of this set; here they are far more common.
LMPTP inh: LMPTP phosphatase inhibitors, primary screen, biochemical, fluorescence intensity, uHTS | hit rate 0.22% among 360,000 | Low molecular weight phosphotyrosine protein phosphatase (Homo sapiens), P24666 | AID 651560, 2012 | inhibition, % at 20 µM | recombinant LMPTP-A, OMFP fluorogenic substrate;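 active means compounds that cut the enzyme signal by at least half of the control window in the single-dose screen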;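 further: plate controls were DMSO wells with enzyme plus substrate for no effect and substrate without enzyme for full effect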
Target sequence (P24666 whole entry, looked up): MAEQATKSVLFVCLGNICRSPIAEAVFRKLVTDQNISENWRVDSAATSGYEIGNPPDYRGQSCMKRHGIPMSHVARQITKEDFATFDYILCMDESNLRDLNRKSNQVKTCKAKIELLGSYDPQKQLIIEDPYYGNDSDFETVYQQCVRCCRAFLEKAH
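Test system: LMPTP-A phosphatase enzyme; input: 0.625 nM LMPTP-A final; reagent: OMFP substrate, 400 µM final; compound dosing: 20 µM single dose, 3% DMSO; incubation: 50 min dark incubation at room temperature; measured by: endpoint fluorescence intensity from OMFP dephosphorylation; measure: % inhibition relative to no-enzyme and uninhibited control wells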
PP5 inh: PP5 phosphatase inhibitors, primary screen, biochemical, fluorescence | inhibition, % at 6.7 µM | AID 1987, 2009 | hit rate 0.18% among 320,000 | purified PP5c, OMFP substrate fluorescence | Serine/threonine-protein phosphatase 5 (Homo sapiens), P53041;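 active means inhibition above the campaign's mean inhibition across all tested compounds plus 3 SD, cut at about 9.5% in these data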;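 further: 0% = DMSO only and 100% = 100 µM cantharidin control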
PP1 inh: PP1-alpha phosphatase inhibitors, primary screen, counter-screen for PP5 inhibitor project, biochemical, fluorescence, OMFP substrate, single point | hit rate 0.9% among 320,000 | purified PP1alpha | inhibition, % at 6.7 µM | Serine/threonine-protein phosphatase PP1-alpha catalytic subunit (Homo sapiens), P62136 | AID 2235, 2010;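 active means inhibition above the mean inhibition of all tested compounds plus 3 SD, computed separately for each screening campaign, cut at about 15% in these data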
Target sequence (P62136 whole entry, looked up): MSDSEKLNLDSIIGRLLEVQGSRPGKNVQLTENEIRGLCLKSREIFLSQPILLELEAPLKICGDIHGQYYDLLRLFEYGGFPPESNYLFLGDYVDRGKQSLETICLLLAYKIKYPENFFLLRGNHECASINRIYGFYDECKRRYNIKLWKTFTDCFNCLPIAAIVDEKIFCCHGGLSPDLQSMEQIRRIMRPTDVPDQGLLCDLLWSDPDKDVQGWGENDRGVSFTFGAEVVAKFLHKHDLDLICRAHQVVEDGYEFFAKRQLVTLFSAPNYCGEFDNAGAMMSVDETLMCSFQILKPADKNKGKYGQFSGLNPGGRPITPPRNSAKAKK
STEP block: STEP phosphatase inhibitors, primary screen, biochemical, fluorescence intensity, uHTS; recombinant STEP, OMFP fluorogenic substrate; inhibition, % at 20 µM; Tyrosine-protein phosphatase non-receptor type 5 (Homo sapiens), P54829; hit rate 0.25% among 360,000;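 active means inhibition at 20 µM, scaled per plate between control wells, above about 37%, limit read from the data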;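 further: 0% = DMSO with enzyme and substrate and 100% = substrate only without enzyme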
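Material: STEP (striatal-enriched tyrosine phosphatase) enzyme, cell-free | Medium: 50 mM Bis-Tris pH 6.0 with 2.5 mM DTT and 0.005% Tween 20 | Read-out: Percent inhibition scaled to no-enzyme and uninhibited-enzyme controls, plate-pattern corrected | Signal: Fluorescence read at 480 nm ex / 540 nm em | Times: 20 min reaction, room temperature, in the dark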
Scp1 inh: Scp-1 phosphatase inhibitors, primary screen, biochemical, colorimetric, uHTS. Carboxy-terminal domain RNA polymerase II polypeptide A small phosphatase 1 (Homo …. Recombinant Scp1, phosphopeptide, malachite green phosphate absorbance. inhibition, % at 20 µM. hit rate 0.88% among 340,000;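 active means inhibition above about 50% at 20 µM, limit read from the data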;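 further: plate controls were DMSO wells with enzyme for no effect and wells lacking enzyme for full effect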
Target sequence (Q9GZU7 76-261 limits assumed): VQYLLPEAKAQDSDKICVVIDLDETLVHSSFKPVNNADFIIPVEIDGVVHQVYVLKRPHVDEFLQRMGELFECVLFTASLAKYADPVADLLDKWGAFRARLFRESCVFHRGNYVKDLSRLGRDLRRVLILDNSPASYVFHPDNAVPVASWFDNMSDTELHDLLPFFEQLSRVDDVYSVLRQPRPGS
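Test system: SCP-1 catalytic domain; Buffer or medium: Acidic Tris acetate buffer with magnesium and detergent; Also added: Phosphorylated 17-residue peptide substrate; Compound: single 20 µM dose, 1% DMSO; Schedule: enzyme reaction 45 min at room temperature, colour 5 min, stabilisation 30 min; Signal: Phosphate-binding colour reagent, absorbance read at 630 nm.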
Scp-1 conf: Scp-1 phosphatase inhibitors, retest, confirmation, biochemical, colorimetric, single concentration; inhibition, % at 20 µM; shares compounds with Scp1 inh; hit rate 61% among 2,500; recombinant SCP-1 catalytic domain, phosphate release, malachite green absorbance;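 further: plate controls were DMSO with enzyme for no effect and buffer wells lacking enzyme for full effect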
Scp-1 MG ctr: colorimetric readout interference by compounds, confirmation, artefact control for Scp-1 inhibitor project, biochemical, single concentration; shares compounds with Scp1 inh; Colorimetric interference counterscreen, malachite green absorbance 630 nm; apparent inhibition (interference), % at 20 µM; 2,500 tested, under 10 active; AID 540313, 2011;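 further: compounds added after enzyme reaction finished so only phosphate colour detection is probed; plate controls were DMSO wells with completed Scp-1 reaction for no effect and substrate wells lacking enzyme for full effect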
Scp-1 Tm shift: Scp-1 binding by thermal shift, confirmation, orthogonal assay for Scp-1 inhibitor project, biophysical, differential scanning fluorimetry; hit rate 25% among 1,500; shares compounds with Scp1 inh; thermal shift relative to vanadate control, % at 40 µM; AID 540329, 2011; Recombinant SCP1, Sypro Orange thermal shift Tm;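 active means substances whose mean melting-temperature shift, as a percentage of the reference inhibitor's shift, reaches about 5.3%, limit read from the data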;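 further: 0% = Tm of DMSO wells and 100% = Tm with sodium orthovanadate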
* hit, by the source's call; x = not tested or not shown.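 How the source made its calls, unless noted: active means inhibition of at least 30% at 20 µM; inactive means the rest.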

SMILES | LMPTP inh | PP5 inh | PP1 inh | STEP block | Scp1 inh | Scp-1 conf | Scp-1 MG ctr | Scp-1 Tm shift
CCOC(=O)c1cc(=O)[nH]c2ccccc12 | -1 | -2 | -2 | -4 | -5 | x | x | x
O=C(Nc1cc(S(=O)(=O)N2CCOCC2)ccc1O)c1ccc(S(=O)(=O)N2CCCCC2)cc1 | 0 | x | x | -1 | -6 | x | x | x
O=C(N/N=C/c1cc2c(cc1Br)OCO2)c1cc2ccccc2o1 | 3 | 1 | 2 | 2 | 58* | 25 | -3 | x
Cc1cccc(S(=O)(=O)C(C#N)c2nc3ccccc3nc2N2CC(C)OC(C)C2)c1 (stereo not drawn) | 0 | 5 | 3 | -5 | -4 | x | x | x
C=CCn1c(-c2ccc(OC)c(OC)c2)cs/c1=N\c1ccccn1 | 1 | 2 | -2 | 0 | -14 | x | x | x
Clc1ccc(/C=N/N2CCCCC2)cc1 | -1 | 1 | 1 | 3 | -11 | x | x | x
COc1cc(Cl)c(C)cc1NC(=O)CSc1sc2c(O)cc(=O)[nH]c2c1C#N | 35 | 3 | 9 | 16 | 65* | 76* | 0 | 13*
Cn1c(=O)c(=O)n(C)c2cc(S(=O)(=O)CCC(=O)NCc3ccccc3)ccc21 | 1 | 2 | 0 | 2 | 71* | 11 | -13 | x
Cc1cccc(NS(=O)(=O)c2cccc(C(=O)N3CCN(S(=O)(=O)c4ccccc4)CC3)c2)c1 | 1 | 1 | -1 | 2 | -11 | x | x | x
O=C(CSc1nnc(COc2ccccc2F)n1-c1ccccc1)NCc1ccco1 | 0 | 2 | 3 | -2 | 6 | x | x | x
CCCCN(C(=O)c1cc2c(s1)CCC2)c1c(N)n(CCC)c(=O)[nH]c1=O | 3 | x | x | 4 | 60* | 50* | -1 | 2
O=C1OC(c2ccc3c(c2)OCO3)=N/C1=C\c1ccc(C(=O)O)cc1 | -1 | -2 | 0 | 11 | 88* | 69* | -5 | 6.3*
CCOC(=O)c1cc(-c2ccc(N3CCOCC3)cc2)nn1-c1ccccc1C(=O)O | 58* | 0 | 14 | 96* | 80* | 64* | -15 | -13
O=S(=O)(NCc1ccccn1)c1ccc2c(c1)OCCO2 | 0 | 1 | 2 | -4 | -3 | x | x | x
CC(C)CN(CC(C)C)S(=O)(=O)c1cc([N+](=O)[O-])ccc1N1CCCCCC1 | 5 | 4 | 0 | 5 | 52* | -9 | -12 | x
CN1CCC(NC(=S)NC2CC2)CC1 | 0 | 3 | -9 | -2 | 0 | x | x | x
COc1ccc2c(c1)c(=O)oc1c(C)c(OC(C)C(=O)N[C@@H](Cc3c[nH]c4ccc(O)cc34)C(=O)O)ccc12 (stereo partly drawn) | 3 | 4 | -1 | -1 | 58* | 43* | -23 | 9.6*
CC1CC(C)CN(CCCNC(=O)C2CCN(c3ncnc4c3sc3cccc(F)c34)CC2)C1 (stereo not drawn) | x | -1 | -3 | x | x | x | x | x
COc1cccc(/C=C2/NC(=O)N(CC(=O)Nc3ccc(C)cc3)C2=O)c1OCc1cccc(C(=O)O)c1 | 2 | 1 | -2 | 11 | 79* | 72* | -20 | -1
Cc1ccc(S(=O)(=O)N2CCN(CCOc3ccccc3)CC2)cc1 | 0 | x | x | -1 | -3 | x | x | x
CC[N+](CC)(CC)CCCCOc1ccc2c(c1)C(=O)c1cc(OCCCC[N+](CC)(CC)CC)ccc1-2 | 7 | 0 | 3 | 1 | 99* | 10 | 2 | x
COc1ccccc1N1CCN(C(=O)C(C)CS(=O)(=O)c2ccc3c(c2)NC(=O)CS3)CC1 (stereo not drawn) | 0 | -3 | 9 | 7 | 59* | 63* | -2 | -1
O=C1CCN(Cc2ccccc2)S(=O)(=O)c2ccc(F)cc21 | -1 | 0 | 0 | -3 | 52* | 2 | -17 | x
COc1ccc(CCNC(=O)c2ccc3c(c2)N(Cc2ccc(F)cc2)CCS3)cc1OC | 5 | 2 | 3 | 2 | -8 | x | x | x
CC1=NNC(=O)C1CCC(=O)N/N=C/c1c(Cl)cccc1Cl (stereo not drawn) | 0 | 4 | -1 | 1 | 5 | -8 | -6 | x
SMILES | LMPTP inh | PP5 inh | PP1 inh | STEP block | Scp1 inh | Scp-1 conf | Scp-1 MG ctr | Scp-1 Tm shift
CCCc1ccc(C(=O)NNC(=O)c2ccc(Br)cc2)cc1 | 36 | 4 | 7 | 5 | 94* | 81* | -10 | -14
COc1ccc(CN(C(=O)/C=C/c2ccco2)C2CCS(=O)(=O)C2)cc1 (stereo not drawn) | 4 | -2 | 3 | 3 | 87* | 46* | -13 | 2
Cc1ccc2nc(/C(C#N)=C/c3ccc(-c4ccccc4C(=O)O)o3)[nH]c2c1 | 5 | -7 | -2 | 4 | 54* | 47* | -13 | 7.3*
O=[N+]([O-])c1ccc(O)c(P(=O)(c2ccccc2)c2ccccc2)c1 | 0 | -1 | 2 | 0 | 3 | x | x | x
O=C(NN=Cc1ccc([N+](=O)[O-])cc1)c1ccncc1 | -1 | x | x | -2 | -5 | x | x | x
COc1ccccc1N1CCN(C(=O)c2cccc(S(=O)(=O)Nc3ccccc3F)c2)CC1 | 0 | x | x | 0 | 1 | x | x | x
CCCCC1=NN(C(=O)c2ccncc2)C(O)(C(F)(F)F)C1 (stereo not drawn) | 0 | 4 | -3 | -2 | -5 | x | x | x
Cc1cc(CNC[C@H]2O[C@@H](n3ccc(N)nc3=O)[C@H](O)[C@@H]2O)no1 | -2 | x | x | 2 | x | x | x | x
Cc1ccc(C(=O)NCCN2CCNC2=O)cc1 | -1 | -3 | -1 | 4 | -18 | -11 | -7 | x
